This passage reports IC50 and Drug uptake results from ChEMBL document CHEMBL5230173, “Site-directed late-stage diversification of macrocyclic nannocystins facilitating anticancer SAR and mode of action studies” (RSC Med Chem, 2023).

For series [1], the system named is HCT-116. Briefly: Antiproliferative activity against human HCT-116 cells assessed as inhibition of cell growth incubated for 72 hrs by CCK-8 assay. As to conditions: HCT-116, 72 h; call rule not given here.
The subject of another series is HCT-8. Description: Antiproliferative activity against human HCT-8 cells assessed as inhibition of cell growth incubated for 72 hrs by CCK-8 assay. The conditions noted are these: HCT-8, 72 h.
The subject of another series is MDA-MB-231. Description: Antiproliferative activity against human MDA-MB-231 cells assessed as inhibition of cell growth incubated for 72 hrs by CCK-8 assay. As to conditions: MDA-MB-231, 72 h.
A short description of series [2]: Drug uptake in human MDA-MB-231 cells at 1 uM by laser scanning confocal microscopic analysis. In kind it is ADME, cell-based. As to conditions: mda-mb-231, 1 h, TDE = time-dependent effect, time < 60 min. An outline of the steps: (§1)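 MDA-MB231 cells were seeded at 6 × 10^4 on slides for 24 h in DMEM with 10% FBS. Cells were then PBS-washed twice, fixed in 4% formaldehyde for 2 min, and imaged by confocal microscopy (ex 405, em 460 nm).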

A short description of series [3]: Drug uptake in human MDA-MB-231 cells measured after compound washout by laser scanning confocal microscopic analysis. In kind it is ADME, cell-based.
Series [4] in a line: Drug uptake in human MDA-MB-231 cells incubated for 1 hrs by laser scanning confocal microscopic analysis. In kind it is ADME, cell-based. As to conditions: mda-mb-231, 1 h, dose 0.25-2 µM. The procedure, abridged: as §1
A short description of series [5]: Drug localization in endoplasmic reticulum of human HCT-8 cells at 250 nM incubated for 8 hrs by ER-tracker red based laser scanning confocal microscopic analysis. It counts as ADME, cell-based. The conditions noted are these: hct-8, 8 h, 0.25 µM. The procedure, abridged: (§2)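 HCT-8 (250 nM) and MDA-MB231 (500 nM) cells were seeded at 4 × 10^4 on slides for 24 h, then exposed to the probe for 8 h. After an HBSS wash, cells were stained with ER-Tracker Red for 20 min at 37 °C, washed twice with medium, and fixed in 4% formaldehyde for 2 min. Confocal imaging used probe ex 405/em 460 nm and tracker ex 587/em 615 nm.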

Series [6] can be described thus: Drug localization in endoplasmic reticulum of human MDA-MB-231 cells at 500 nM incubated for 8 hrs by ER-tracker red based laser scanning confocal microscopic analysis. In kind it is ADME, cell-based. As to conditions: mda-mb-231, 8 h, 0.5 µM. An outline of the steps: as §2
Series [7] deals with HCT-116. Description: Antiproliferative activity against human HCT-116 cells assessed as inhibition of cell growth by Celltiter-Glo luminescence assay. In kind it is functional, cell-based.
For series [8], the system named is HCT-116. Description: Antiproliferative activity against human HCT-116 cells assessed as inhibition of cell growth by thymidine plus proliferation assay. In kind it is functional, cell-based.

Take `CC[C@H](C)[C@H]1C(=O)N[C@H](COC(=O)C2CCCCC2)C(=O)N[C@@H](C(C)(C)O)C(=O)O[C@H](c2ccccc2)[C@H](C)/C=C/C=C(\C)[C@H](OC)C[C@@H]2O[C@@]2(C)C(=O)N1C`: the IC50 in the series on HCT-116 [1] came to 37.7 nM; in the series on HCT-8, 44 nM; with MDA-MB-231 it was 20.7 nM.

As for `CC[C@H](C)[C@H]1C(=O)N[C@H](COC(C)=O)C(=O)N[C@@H](C(C)(C)O)C(=O)O[C@H](c2ccccc2)[C@H](C)/C=C/C=C(\C)[C@H](OC)C[C@@H]2O[C@@]2(C)C(=O)N1C`, the IC50 was 17.5 nM with HCT-116 [1], 24.3 nM in the series on HCT-8 and 17 nM in the series with MDA-MB-231.

Consider `C=CC(=O)OC[C@H]1NC(=O)[C@H]([C@@H](C)CC)N(C)C(=O)[C@]2(C)O[C@H]2C[C@@H](OC)/C(C)=C/C=C/[C@@H](C)[C@@H](c2ccccc2)OC(=O)[C@H](C(C)(C)O)NC1=O`, for which the results for the IC50 with HCT-116 [1], in the series with HCT-8 and with MDA-MB-231 were 51.9 nM, 35.5 nM and 81.8 nM, respectively.

Consider `CCCCC(=O)OC[C@H]1NC(=O)[C@H]([C@@H](C)CC)N(C)C(=O)[C@]2(C)O[C@H]2C[C@@H](OC)/C(C)=C/C=C/[C@@H](C)[C@@H](c2ccccc2)OC(=O)[C@H](C(C)(C)O)NC1=O`, for which the IC50 with HCT-116 [1] is 27.1 nM; in the series on HCT-8 it was 18.4 nM; with MDA-MB-231, 46.2 nM.

For the compound `CC[C@H](C)[C@H]1C(=O)N[C@H](COC(=O)c2ccccc2)C(=O)N[C@@H](C(C)(C)O)C(=O)O[C@H](c2ccccc2)[C@H](C)/C=C/C=C(\C)[C@H](OC)C[C@@H]2O[C@@]2(C)C(=O)N1C`, the IC50 was found to be 13.7 nM in the series on HCT-116 [1], 23.4 nM with HCT-8 and 40.1 nM in the series with MDA-MB-231.

`CC[C@H](C)[C@H]1C(=O)N[C@H](COC(=O)c2cc3ccc(N(CC)CC)cc3oc2=O)C(=O)N[C@@H](C(C)(C)O)C(=O)O[C@H](c2ccccc2)[C@H](C)/C=C/C=C(\C)[C@H](OC)C[C@@H]2O[C@@]2(C)C(=O)N1C`: the Drug uptake entry in [2] is on record as “Tde”; in series [3], “Active”; in [4], “Dose-Dependent Effect”; in series [5], “Active”; in series [6] it was “Active”. Also, the IC50 in the series on HCT-116 [1] worked out at 136 nM; in the series with HCT-8, 52.3 nM; in the series on MDA-MB-231, 141 nM.

In the case of `CC[C@H](C)[C@H]1C(=O)N[C@H](COC(=O)/C=C/c2cc(F)cc(F)c2)C(=O)N[C@@H](C(C)(C)O)C(=O)O[C@H](c2ccccc2)[C@H](C)/C=C/C=C(\C)[C@H](OC)C[C@@H]2O[C@@]2(C)C(=O)N1C`, the IC50 in the series on HCT-116 [1] was determined as 23.5 nM; with HCT-8 it was 24.9 nM; in the series with MDA-MB-231, 78.8 nM.

With `CC[C@H](C)[C@H]1C(=O)N[C@H](COC(=O)c2sc(C)nc2C)C(=O)N[C@@H](C(C)(C)O)C(=O)O[C@H](c2ccccc2)[C@H](C)/C=C/C=C(\C)[C@H](OC)C[C@@H]2O[C@@]2(C)C(=O)N1C`, the values for the IC50 in the series with HCT-116 [1], with HCT-8 and with MDA-MB-231 were 2.9 nM, 60.5 nM and 20.6 nM, respectively.

For the compound `CC[C@H](C)[C@H]1C(=O)N[C@H](Cc2cc(Cl)c(O)c(Cl)c2)C(=O)N[C@@H](C(C)(C)O)C(=O)O[C@H](c2ccccc2)[C@H](C)/C=C/C=C(\C)[C@H](OC)C[C@@H]2O[C@@]2(C)C(=O)N1C`, the IC50 is 4.2 nM in the series with HCT-116 [1]; 2.6 nM with HCT-116 [7]; 10.9 nM with HCT-8; 15.2 nM with MDA-MB-231; 1.2 nM in the series on HCT-116 [8].

Take `CC[C@H](C)[C@H]1C(=O)N[C@H](COC(=O)C2=CCC2)C(=O)N[C@@H](C(C)(C)O)C(=O)O[C@H](c2ccccc2)[C@H](C)/C=C/C=C(\C)[C@H](OC)C[C@@H]2O[C@@]2(C)C(=O)N1C`: the IC50 worked out at 29.8 nM with HCT-116 [1], 2.9 nM in the series on HCT-8 and 43.5 nM with MDA-MB-231.

Regarding `CC[C@H](C)[C@H]1C(=O)N[C@H](COC(=O)c2ccncc2)C(=O)N[C@@H](C(C)(C)O)C(=O)O[C@H](c2ccccc2)[C@H](C)/C=C/C=C(\C)[C@H](OC)C[C@@H]2O[C@@]2(C)C(=O)N1C`, the IC50 in the series on HCT-116 [1] was 10.3 nM; in the series with HCT-8, 57.4 nM; with MDA-MB-231 it was 32.3 nM.

In the case of `CC[C@H](C)[C@H]1C(=O)N[C@H](COC(=O)C2CC2)C(=O)N[C@@H](C(C)(C)O)C(=O)O[C@H](c2ccccc2)[C@H](C)/C=C/C=C(\C)[C@H](OC)C[C@@H]2O[C@@]2(C)C(=O)N1C`, the IC50 in the series with HCT-116 [1] is 42.7 nM; with HCT-8, 19.6 nM; in the series with MDA-MB-231, 61.8 nM.

For `CC[C@H](C)[C@H]1C(=O)N[C@H](CO)C(=O)N[C@@H](C(C)(C)O)C(=O)O[C@H](c2ccccc2)[C@H](C)/C=C/C=C(\C)[C@H](OC)C[C@@H]2O[C@@]2(C)C(=O)N1C`, the IC50 is 37.6 nM in the series with HCT-116 [1], 32.2 nM with HCT-8 and 29.4 nM in the series on MDA-MB-231.

In the case of `CC[C@H](C)[C@H]1C(=O)N[C@H](COC(=O)/C=C/c2ccccc2)C(=O)N[C@@H](C(C)(C)O)C(=O)O[C@H](c2ccccc2)[C@H](C)/C=C/C=C(\C)[C@H](OC)C[C@@H]2O[C@@]2(C)C(=O)N1C`, the IC50 in the series on HCT-116 [1] was 18.7 nM; with HCT-8 it was 27.6 nM; in the series on MDA-MB-231, 45.8 nM.

Consider `CCCCCCCCCC(=O)OC[C@H]1NC(=O)[C@H]([C@@H](C)CC)N(C)C(=O)[C@]2(C)O[C@H]2C[C@@H](OC)/C(C)=C/C=C/[C@@H](C)[C@@H](c2ccccc2)OC(=O)[C@H](C(C)(C)O)NC1=O`, for which the IC50 in the series on HCT-116 [1] worked out at 76.6 nM; with HCT-8 it was 16.7 nM; in the series with MDA-MB-231, 97.4 nM.

As to `CC[C@H](C)[C@H]1C(=O)N[C@H](COC(=O)CCC(=O)O)C(=O)N[C@@H](C(C)(C)O)C(=O)O[C@H](c2ccccc2)[C@H](C)/C=C/C=C(\C)[C@H](OC)C[C@@H]2O[C@@]2(C)C(=O)N1C`, the IC50 with HCT-116 [1] is > 200 nM; in the series on HCT-8, 115 nM; in the series with MDA-MB-231, 52.6 nM.
